Results published in ChEMBL document CHEMBL1122273, “5-sulfamoylorthanilic acids, a sulfonamide series with salidiuretic activity” (J Med Chem, 1983).
Active and inactive are the calls of the source. No cut-off for these calls is given here.

Columns and labels:
Rattus norvegicus [1] = species: Rattus norvegicus; test: Saluretic activity in the rat measured as concentration of chloride in urine; type: functional
Method in brief: (§1)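 Rats deprived of food 24 h, water ad libitum, dosed 50 mg/kg by stomach tube as suspension in 2% starch, no extra water load. Groups of three in diuresis funnels; urine over first 5 h collected. Na⁺ and K⁺ by flame photometry, Cl⁻ argentometrically; expressed as mequiv/kg.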

[2] = It is the ratio, measured as saluretic activity in the dog as concentration of Na+ in urinary excretion (dose 1.56 mg/Kg, perorally) to that of K; type: functional, Urine
Method in brief: (§2)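 Trained male beagles, fasted 24 h with tap water ad libitum. Bladder emptied by catheter, then 20 mL/kg tap water by stomach tube, with 4 mL/kg water at each hourly catheterization up to 8 h. The first 2 h of urine served as control. Oral dosing came after the second catheterization, and 1–6 h urine was pooled. Na⁺ and K⁺ were measured by flame photometry, Cl⁻ argentometrically, in mequiv/kg.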

[3] = It is the ratio, measured as saluretic activity in the dog as concentration of Cl- in urinary excretion (dose 1.56 mg/Kg, perorally) to that of (Na+)+(K+); type: functional, Urine; method in brief: as §2
Canis familiaris [4] = test: Saluretic activity in the dog measured as concentration of K+ in urinary excretion (2 animals/dose) at (dose 1.56 mg/Kg, perorally); type: functional, Canis lupus familiaris, Urine
Method in brief: (§3)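 Male beagles trained to the procedures, food withdrawn 24 h before, tap water ad libitum. Bladder emptied by catheter, then 20 mL/kg tap water by stomach tube, plus 4 mL/kg orally at each hourly catheterization up to 8 h. The first 2 h of urine served as control. Compound given orally after the second catheterization. Urine from 1–6 h post-dose pooled; Na⁺ and K⁺ by flame photometry, Cl⁻ argentometrically, in mequiv/kg.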

Rattus norvegicus [5] = species: Rattus norvegicus; test: Diuretic activity in the rats, determined by a modified Lipschitz test; type: functional, Urine
Method in brief: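 Modified Lipschitz test: rats deprived of water 24 h, grouped in threes of similar weight in diuresis funnels. Oral dose of 50 mg/kg, suspended in 2% starch solution, by stomach tube.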

Rattus norvegicus [6] = species: Rattus norvegicus; test: Saluretic activity in the rat measured as concentration of K+ in urine; type: functional; method in brief: as §1
Canis familiaris [7] = test: Saluretic activity in the dog measured as concentration of Cl- in urinary excretion (2 animals/dose) at (dose 1.56 mg/Kg, perorally); type: functional, Canis lupus familiaris, Urine; method in brief: as §3
Rattus norvegicus [8] = test: Saluretic activity on the basis of the 50 mg/kg perorally rat assay; Compound is found to be moderately active; type: functional, organism-based; set-up: dose 50 mg/kg; method in brief: as §1
Rattus norvegicus [9] = species: Rattus norvegicus; test: Saluretic activity in the rat measured as concentration of Na+ in urine; type: functional; method in brief: as §1
Canis familiaris [10] = test: Saluretic activity in the dog measured as concentration of Na+ in urinary excretion (2 animals/dose) at (dose 1.56 mg/Kg, perorally); type: functional, Canis lupus familiaris, Urine
Method in brief: (§4)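 Male beagles trained to rest on a table and to accept stomach tube and catheter. Food withdrawn 24 h before, tap water ad libitum. Bladder emptied by catheter, then 20 mL/kg tap water by stomach tube. Catheterized hourly up to 8 h with 4 mL/kg water orally each time; first 2 h urine served as control. Oral dosing after second catheterization. Pooled 1–6 h urine; Na⁺/K⁺ by flame photometry, Cl⁻ argentometrically.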

Canis familiaris [11] = test: Diuretic activity in the dog (2 animals/dose) at (dose 1.56 mg/Kg), when administered perorally; type: functional, Canis lupus familiaris, Urine; method in brief: as §2
Canis familiaris [12] = test: Saluretic activity on the basis of the 1.56 mg/Kg perorally dog assay; Compound is found to be highly active.; type: functional, organism-based; settings: Canis lupus familiaris; method in brief: as §4
Canis familiaris [13] = test: Salidiuretic activity in the dog measured as concentration of K+ in urinary excretion (2 animals/dose) at (dose 1.56 mg/Kg, perorally); type: functional, Canis lupus familiaris, Urine; method in brief: as §3
Canis familiaris [14] = test: Salidiuretic activity in the dog measured as concentration of Cl - in urinary excretion (2 animals/dose) at (dose 1.56 mg/Kg, perorally); type: functional, Canis lupus familiaris, Urine; method in brief: as §3
Canis familiaris [15] = test: Saluretic activity in the dog measured as concentration of K+ in urinary excretion (2 animals/dose) at (dose 0.4 mg/Kg, po); type: functional, Canis lupus familiaris, Urine; method in brief: as §3
Canis familiaris [16] = test: Saluretic activity in the dog measured as concentration of Na+ in urinary excretion (2 animals/dose) at (dose 0.1 mg/Kg, po); type: functional, Canis lupus familiaris, Urine; method in brief: as §4
Canis familiaris [17] = test: Salidiuretic activity on the basis of the 1.56 mg/Kg po dog assay; compound was highly active; type: functional, organism-based; settings: Canis lupus familiaris; Urine
[18] = It is the ratio, measured as saluretic activity in the dog as concentration of Na+ in urinary excretion (dose 0.1 mg/Kg, po) to that of K; type: functional, Urine; method in brief: as §2
Canis familiaris [19] = test: Saluretic activity in the dog measured as concentration of K+ in urinary excretion (2 animals/dose) at (dose 1.56 mg/Kg, po); type: functional, Canis lupus familiaris, Urine; method in brief: as §4
Canis familiaris [20] = test: Saluretic activity in the dog measured as concentration of Cl - in urinary excretion (2 animals/dose) at (dose 1.56 mg/Kg, po); type: functional, Canis lupus familiaris, Urine; method in brief: as §3
Canis familiaris [21] = test: Saluretic activity in the dog measured as concentration of Cl - in urinary excretion (2 animals/dose) at (dose 6.25 mg/Kg, po); type: functional, Canis lupus familiaris, Urine; method in brief: as §3
Canis familiaris [22] = test: Saluretic activity in the dog measured as concentration of K+ in urinary excretion (2 animals/dose) at (dose 0.1 mg/Kg, po); type: functional, Canis lupus familiaris, Urine; method in brief: as §3
Canis familiaris [23] = test: Saluretic activity in the dog measured as concentration of Na+ in urinary excretion (2 animals/dose) at (dose 1.56 mg/Kg, po); type: functional, Canis lupus familiaris, Urine; method in brief: as §4
Canis familiaris [24] = test: It is the ratio, measured as saluretic activity in the dog as concentration of Na+ in urinary excretion (dose 1.56 mg/Kg, po) to that of K; type: functional, Canis lupus familiaris, Urine; method in brief: as §2
Canis familiaris [25] = test: Saluretic activity in the dog measured as concentration of Cl - in urinary excretion (2 animals/dose) at (dose 0.1 mg/Kg, po); type: functional, Canis lupus familiaris, Urine; method in brief: as §3
Canis familiaris [26] = test: Diuretic activity in the dog (2 animals/dose) at (dose 0.1 mg/Kg), when administered perorally; type: functional, Canis lupus familiaris, Urine; method in brief: as §2
Canis familiaris [27] = test: Saluretic activity in the dog measured as concentration of Na+ in urinary excretion (2 animals/dose) at (dose 0.4 mg/Kg, po); type: functional, Canis lupus familiaris, Urine; method in brief: as §4
[28] = It is the ratio, measured as saluretic activity in the dog as concentration of Cl- in urinary excretion (dose 0.1 mg/Kg, po) to that of (Na++K+); type: functional, Urine; method in brief: as §2
Canis familiaris [29] = test: Diuretic activity in the dog (2 animals/dose) at (dose 6.25 mg/Kg), when administered perorally; type: functional, Canis lupus familiaris, Urine; method in brief: as §2
Canis familiaris [30] = test: Saluretic activity in the dog measured as concentration of Cl - in urinary excretion (2 animals/dose) at (dose 0.4 mg/Kg, po); type: functional, Canis lupus familiaris, Urine; method in brief: as §3
Canis familiaris [31] = test: Diuretic activity in the dog (2 animals/dose) at (dose 0.4 mg/Kg), when administered perorally; type: functional, Canis lupus familiaris, Urine; method in brief: as §2
[32] = It is the ratio, measured as saluretic activity in the dog as concentration of Na+ in urinary excretion (dose 6.25 mg/Kg, po) to that of K; type: functional, Urine; method in brief: as §2
Canis familiaris [33] = test: Saluretic activity in the dog measured as concentration of K+ in urinary excretion (2 animals/dose) at (dose 6.25 mg/Kg, po); type: functional, Canis lupus familiaris, Urine; method in brief: as §4
[34] = It is the ratio, measured as saluretic activity in the dog as concentration of Na+ in urinary excretion (dose 0.4 mg/Kg, po) to that of K; type: functional, Urine; method in brief: as §2
Rattus norvegicus [35] = test: Salidiuretic activity on the basis of the 50 mg/kg po rat assay; compound was highly active; type: functional, organism-based; set-up: dose 50 mg/kg; settings: Urine
[36] = It is the ratio, measured as saluretic activity in the dog as concentration of Cl- in urinary excretion (dose 1.56 mg/Kg, po) to that of (Na++K+); type: functional, Urine; method in brief: as §2
[37] = It is the ratio, measured as saluretic activity in the dog as concentration of Cl- in urinary excretion (dose 6.25 mg/Kg, po) to that of (Na++K+); type: functional, Urine; method in brief: as §2
Canis familiaris [38] = test: Saluretic activity in the dog measured as concentration of Na+ in urinary excretion (2 animals/dose) at (dose 6.25 mg/Kg, po); type: functional, Canis lupus familiaris, Urine; method in brief: as §4
[39] = It is the ratio, measured as saluretic activity in the dog as concentration of Cl- in urinary excretion (dose 0.4 mg/Kg, po) to that of (Na++K+); type: functional, Urine; method in brief: as §2

NCc1cccs1.NS(=O)(=O)c1cc(S(=O)(=O)O)c(NCc2cccs2)cc1Cl
Saluretic activity (Rattus norvegicus [1]): 3.3 m equiv 5hr-1 kg-1 | Ratio [2]: 4.2 | Ratio [3]: 0.95 | Saluretic activity (Canis familiaris [4]): 0.55 m equiv 6hr-1 kg-1 | Diuretic activity (Rattus norvegicus [5]): 1 mL/kg | Saluretic activity (Rattus norvegicus [6]): 1.7 m equiv 5hr-1 kg-1 | Saldiuretic activity (Canis familiaris [7]): 2.76 m equiv 6hr-1 kg-1 | Saldiuretic activity (Rattus norvegicus [8]): Weak activity | Saluretic activity (Rattus norvegicus [9]): 2.7 m equiv 5hr-1 kg-1 | Saluretic activity (Canis familiaris [10]): 2.33 m equiv 6hr-1 kg-1 | Diuretic activity (Canis familiaris [11]): 44.5 ml kg-1 6hr-1 | Saldiuretic activity (Canis familiaris [12]): Active

NS(=O)(=O)c1cc(S(=O)(=O)[O-])c(NCCc2ccco2)cc1Cl.[Na+]
Saluretic activity (Rattus norvegicus [1]): 6.1 m equiv 5hr-1 kg-1 | Diuretic activity (Rattus norvegicus [5]): 1.9 mL/kg | Saldiuretic activity (Canis familiaris [13]): 0.15 m equiv 6hr-1 kg-1 | Saluretic activity (Rattus norvegicus [6]): 1.8 m equiv 5hr-1 kg-1 | Saluretic activity (Rattus norvegicus [9]): 4.6 m equiv 5hr-1 kg-1 | Saldiuretic activity (Canis familiaris [14]): 0.76 m equiv 6hr-1 kg-1 | Saluretic activity (Canis familiaris [10]): 0.56 m equiv 6hr-1 kg-1 | Diuretic activity (Canis familiaris [11]): 29.3 ml kg-1 6hr-1

NS(=O)(=O)c1cc(S(=O)(=O)[O-])c(NCc2ccco2)cc1S(=O)(=O)C1CCCCC1.[Na+]
Saluretic activity (Canis familiaris [15]): 0.82 m equiv 6hr-1 kg-1 | Saluretic activity (Rattus norvegicus [1]): 9.1 m equiv 5hr-1 kg-1 | Saluretic activity (Canis familiaris [16]): 1.95 m equiv 6hr-1 kg-1 | Saldiuretic activity (Canis familiaris [17]): Active | Diuretic activity (Rattus norvegicus [5]): 2.8 mL/kg | Ratio [18]: 3.7 | Saldiuretic activity (Canis familiaris [19]): 1.14 m equiv 6hr-1 kg-1 | Saldiuretic activity (Canis familiaris [20]): 6.15 m equiv 6hr-1 kg-1 | Saluretic activity (Rattus norvegicus [6]): 2.3 m equiv 5hr-1 kg-1 | Saldiuretic activity (Canis familiaris [21]): 6.83 m equiv 6hr-1 kg-1 | Saldiuretic activity (Canis familiaris [22]): 0.53 m equiv 6hr-1 kg-1 | Saluretic activity (Canis familiaris [23]): 5.38 m equiv 6hr-1 kg-1 | Ratio (Canis familiaris [24]): 4.7 | Saldiuretic activity (Canis familiaris [25]): 2.49 m equiv 6hr-1 kg-1 | Diuretic activity (Canis familiaris [26]): 44.7 ml kg-1 6hr-1 | Saluretic activity (Canis familiaris [27]): 3.71 m equiv 6hr-1 kg-1 | Saluretic activity (Rattus norvegicus [9]): 8.2 m equiv 5hr-1 kg-1 | Ratio [28]: 1 | Diuretic activity (Canis familiaris [29]): 73.5 ml kg-1 6hr-1 | Saldiuretic activity (Canis familiaris [30]): 4.43 m equiv 6hr-1 kg-1 | Diuretic activity (Canis familiaris [31]): 59 ml kg-1 6hr-1 | Ratio [32]: 4.7 | Saldiuretic activity (Canis familiaris [33]): 1.16 m equiv 6hr-1 kg-1 | Ratio [34]: 4.5 | Saldiuretic activity (Rattus norvegicus [35]): Active | Ratio [36]: 0.95 | Ratio [37]: 1 | Diuretic activity (Canis familiaris [11]): 66.7 ml kg-1 6hr-1 | Saluretic activity (Canis familiaris [38]): 5.5 m equiv 6hr-1 kg-1 | Ratio [39]: 1
